Nine compounds from ChEMBL document CHEMBL3091364, “Benzyloxybenzylammonium chlorides: Simple amine salts that display anticonvulsant activity” (Bioorg Med Chem, 2013) can be followed below.

In data set [1] the target is T1, Muscarinic acetylcholine receptor M2 (Homo sapiens) (UniProt P08172).
T1 sequence (whole entry): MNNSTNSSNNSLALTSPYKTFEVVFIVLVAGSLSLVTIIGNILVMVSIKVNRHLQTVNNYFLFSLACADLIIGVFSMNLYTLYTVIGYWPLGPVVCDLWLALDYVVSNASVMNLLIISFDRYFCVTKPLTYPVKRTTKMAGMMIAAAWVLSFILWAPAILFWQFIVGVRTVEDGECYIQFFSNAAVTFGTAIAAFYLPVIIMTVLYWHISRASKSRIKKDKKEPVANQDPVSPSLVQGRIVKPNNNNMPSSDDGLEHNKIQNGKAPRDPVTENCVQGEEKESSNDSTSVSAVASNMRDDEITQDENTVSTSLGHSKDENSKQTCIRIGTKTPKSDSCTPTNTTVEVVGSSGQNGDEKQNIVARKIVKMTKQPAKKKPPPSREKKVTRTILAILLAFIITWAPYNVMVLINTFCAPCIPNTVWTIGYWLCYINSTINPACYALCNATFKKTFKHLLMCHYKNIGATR
As to the kind of experiment: Inhibition of muscarinergic M2 receptor (unknown origin) at 10 uM relative to control.

In data set [2] the target is Histamine H3 receptor (Homo sapiens) (UniProt Q9Y5N1). The data set is described as follows: Inhibition of histamine H3 receptor (unknown origin) at 10 uM relative to control.
Sequence of Histamine H3 receptor (Homo sapiens) (Q9Y5N1 whole entry): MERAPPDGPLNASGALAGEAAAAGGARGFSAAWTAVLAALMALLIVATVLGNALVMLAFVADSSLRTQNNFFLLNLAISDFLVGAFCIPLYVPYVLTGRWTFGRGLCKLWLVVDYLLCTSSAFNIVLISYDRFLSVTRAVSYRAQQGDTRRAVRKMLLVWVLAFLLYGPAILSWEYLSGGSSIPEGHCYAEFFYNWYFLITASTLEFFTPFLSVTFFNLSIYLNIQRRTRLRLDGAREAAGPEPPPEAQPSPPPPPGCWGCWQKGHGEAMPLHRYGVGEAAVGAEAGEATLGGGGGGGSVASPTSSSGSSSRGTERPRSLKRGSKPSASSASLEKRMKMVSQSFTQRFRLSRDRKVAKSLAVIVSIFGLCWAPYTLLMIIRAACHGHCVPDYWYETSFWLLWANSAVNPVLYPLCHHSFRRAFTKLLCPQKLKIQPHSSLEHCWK
Data set [3] addresses Histamine H1 receptor (Homo sapiens) (UniProt P35367). The data set is described as follows: Inhibition of histamine H1 receptor (unknown origin) at 10 uM relative to control.
Data set [4] has as its target Mu-type opioid receptor (Homo sapiens) (UniProt P35372). As to the kind of experiment: Inhibition of mu opioid receptor (unknown origin) at 10 uM relative to control.
In data set [5] the target is Delta-type opioid receptor (Homo sapiens) (UniProt P41143). As to the kind of experiment: Inhibition of delta opioid receptor (unknown origin) at 10 uM relative to control.
Sequence of Delta-type opioid receptor (Homo sapiens) (P41143 whole entry): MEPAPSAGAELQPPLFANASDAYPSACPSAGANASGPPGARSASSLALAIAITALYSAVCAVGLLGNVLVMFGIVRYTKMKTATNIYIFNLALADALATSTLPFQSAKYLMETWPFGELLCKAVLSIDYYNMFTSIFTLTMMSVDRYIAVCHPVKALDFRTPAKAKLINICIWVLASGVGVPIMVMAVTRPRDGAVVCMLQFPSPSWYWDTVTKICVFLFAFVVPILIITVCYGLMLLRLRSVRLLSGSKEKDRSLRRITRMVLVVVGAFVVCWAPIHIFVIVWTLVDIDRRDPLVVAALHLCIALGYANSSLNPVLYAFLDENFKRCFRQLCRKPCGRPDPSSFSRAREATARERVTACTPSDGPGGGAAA
In data set [6] the target is T2, D(4) dopamine receptor (Homo sapiens) (UniProt P21917).
T2 sequence (whole entry): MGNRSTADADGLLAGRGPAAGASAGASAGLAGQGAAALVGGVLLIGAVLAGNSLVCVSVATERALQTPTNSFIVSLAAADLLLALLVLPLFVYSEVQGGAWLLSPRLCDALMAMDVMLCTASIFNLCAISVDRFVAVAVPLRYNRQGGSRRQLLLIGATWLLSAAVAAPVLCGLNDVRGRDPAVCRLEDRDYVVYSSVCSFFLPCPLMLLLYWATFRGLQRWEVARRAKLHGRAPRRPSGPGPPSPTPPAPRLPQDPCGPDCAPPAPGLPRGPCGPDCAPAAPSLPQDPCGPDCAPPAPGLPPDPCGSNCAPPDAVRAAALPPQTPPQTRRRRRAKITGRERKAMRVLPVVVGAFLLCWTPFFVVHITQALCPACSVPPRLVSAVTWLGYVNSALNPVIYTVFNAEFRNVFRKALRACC
The data set is described as follows: Inhibition of dopaminergic D4 receptor (unknown origin) at 10 uM relative to control.

For a further data set, the species on record is Rattus norvegicus. The data set is described as follows: Inhibition of BZP receptor in rat brain at 10 uM relative to control. In kind it is tissue-based.
In data set [7] the target is T3, Alpha-1B adrenergic receptor (Homo sapiens) (UniProt P35368).
T3 sequence (whole entry): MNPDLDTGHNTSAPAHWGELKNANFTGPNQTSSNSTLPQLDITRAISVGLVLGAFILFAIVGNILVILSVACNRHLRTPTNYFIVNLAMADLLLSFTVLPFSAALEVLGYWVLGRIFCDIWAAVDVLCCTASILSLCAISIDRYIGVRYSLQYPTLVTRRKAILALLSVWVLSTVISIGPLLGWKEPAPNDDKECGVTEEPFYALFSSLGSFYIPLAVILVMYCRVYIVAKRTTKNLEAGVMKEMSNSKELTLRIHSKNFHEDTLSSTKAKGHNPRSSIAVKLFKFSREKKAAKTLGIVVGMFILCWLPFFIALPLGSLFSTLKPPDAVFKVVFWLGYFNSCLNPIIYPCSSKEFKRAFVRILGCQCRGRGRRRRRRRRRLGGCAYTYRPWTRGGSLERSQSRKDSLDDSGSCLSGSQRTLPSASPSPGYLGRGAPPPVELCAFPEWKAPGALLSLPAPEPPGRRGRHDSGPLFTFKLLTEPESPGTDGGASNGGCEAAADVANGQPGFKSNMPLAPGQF
The data set is described as follows: Inhibition of adrenergic alpha-1B receptor (unknown origin) at 10 uM relative to control.

The nature of data set [8]: Solubility of the compound in water at 300 uM. Format: physicochemical. In outline:
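Hydrochloride salts checked for dissolution in water at 300 µM.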

Data set [9] has as its target T4, Muscarinic acetylcholine receptor M5 (Homo sapiens) (UniProt P08912).
T4 sequence (whole entry): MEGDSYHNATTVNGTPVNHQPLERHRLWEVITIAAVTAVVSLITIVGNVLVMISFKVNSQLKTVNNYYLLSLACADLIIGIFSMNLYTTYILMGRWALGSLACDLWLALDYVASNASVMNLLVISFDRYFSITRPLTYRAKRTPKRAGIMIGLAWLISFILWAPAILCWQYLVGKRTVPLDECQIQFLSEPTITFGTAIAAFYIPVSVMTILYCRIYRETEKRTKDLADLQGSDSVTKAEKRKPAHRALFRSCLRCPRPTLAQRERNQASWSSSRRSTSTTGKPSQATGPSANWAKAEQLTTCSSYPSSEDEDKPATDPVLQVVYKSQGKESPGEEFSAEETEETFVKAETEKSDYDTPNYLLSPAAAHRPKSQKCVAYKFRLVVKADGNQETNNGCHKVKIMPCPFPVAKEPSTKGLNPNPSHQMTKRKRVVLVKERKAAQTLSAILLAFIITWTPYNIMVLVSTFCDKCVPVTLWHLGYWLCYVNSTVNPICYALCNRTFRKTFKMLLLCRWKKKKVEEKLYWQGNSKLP
As to the kind of experiment: Inhibition of muscarinergic M5 receptor (unknown origin) at 10 uM relative to control.

Data set [10] deals with T5, Alpha-2C adrenergic receptor (Homo sapiens) (UniProt P18825).
T5 sequence (whole entry): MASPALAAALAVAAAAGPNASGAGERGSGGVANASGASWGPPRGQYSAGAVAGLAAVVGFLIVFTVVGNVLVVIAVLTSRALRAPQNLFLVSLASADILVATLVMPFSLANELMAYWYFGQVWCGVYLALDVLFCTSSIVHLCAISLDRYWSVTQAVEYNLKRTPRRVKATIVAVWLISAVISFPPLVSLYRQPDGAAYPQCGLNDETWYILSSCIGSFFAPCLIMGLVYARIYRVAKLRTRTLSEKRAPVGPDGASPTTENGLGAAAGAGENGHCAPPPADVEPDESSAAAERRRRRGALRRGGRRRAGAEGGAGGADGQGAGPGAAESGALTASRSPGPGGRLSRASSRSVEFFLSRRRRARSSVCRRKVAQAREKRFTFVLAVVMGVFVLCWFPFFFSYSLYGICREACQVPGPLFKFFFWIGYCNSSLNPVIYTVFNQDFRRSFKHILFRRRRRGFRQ
The data set is described as follows: Inhibition of adrenergic alpha-2C receptor (unknown origin) at 10 uM relative to control.

Data set [11] addresses 5-hydroxytryptamine receptor 5A (Homo sapiens) (UniProt P47898). As to the kind of experiment: Inhibition of 5-HT5A receptor (unknown origin) at 10 uM relative to control.

Sequence of Histamine H1 receptor (Homo sapiens) (P35367 whole entry): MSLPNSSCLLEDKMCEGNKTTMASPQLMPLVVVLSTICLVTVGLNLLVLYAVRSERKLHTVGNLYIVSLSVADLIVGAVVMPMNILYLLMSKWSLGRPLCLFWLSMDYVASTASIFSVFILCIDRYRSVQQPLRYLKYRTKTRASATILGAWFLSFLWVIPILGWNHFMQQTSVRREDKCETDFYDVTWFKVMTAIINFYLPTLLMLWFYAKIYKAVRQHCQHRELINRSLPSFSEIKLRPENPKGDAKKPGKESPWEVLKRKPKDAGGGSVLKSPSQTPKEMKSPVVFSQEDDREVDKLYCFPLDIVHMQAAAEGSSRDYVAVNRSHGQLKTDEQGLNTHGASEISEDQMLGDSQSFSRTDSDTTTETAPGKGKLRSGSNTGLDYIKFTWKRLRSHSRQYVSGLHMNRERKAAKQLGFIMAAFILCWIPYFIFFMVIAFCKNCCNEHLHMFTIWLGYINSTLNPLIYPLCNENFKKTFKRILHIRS
Sequence of Mu-type opioid receptor (Homo sapiens) (P35372 whole entry): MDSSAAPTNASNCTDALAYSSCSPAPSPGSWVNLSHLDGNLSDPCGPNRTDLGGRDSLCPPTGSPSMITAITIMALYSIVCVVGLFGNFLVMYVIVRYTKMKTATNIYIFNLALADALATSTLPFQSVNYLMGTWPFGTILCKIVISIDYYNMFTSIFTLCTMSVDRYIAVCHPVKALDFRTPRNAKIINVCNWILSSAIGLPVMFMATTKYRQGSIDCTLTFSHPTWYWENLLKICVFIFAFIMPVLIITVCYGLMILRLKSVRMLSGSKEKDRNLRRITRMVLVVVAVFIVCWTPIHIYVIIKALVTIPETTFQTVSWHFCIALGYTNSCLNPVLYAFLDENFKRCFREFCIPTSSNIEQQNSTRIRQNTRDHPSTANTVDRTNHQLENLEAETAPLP
Sequence of 5-hydroxytryptamine receptor 5A (Homo sapiens) (P47898 whole entry): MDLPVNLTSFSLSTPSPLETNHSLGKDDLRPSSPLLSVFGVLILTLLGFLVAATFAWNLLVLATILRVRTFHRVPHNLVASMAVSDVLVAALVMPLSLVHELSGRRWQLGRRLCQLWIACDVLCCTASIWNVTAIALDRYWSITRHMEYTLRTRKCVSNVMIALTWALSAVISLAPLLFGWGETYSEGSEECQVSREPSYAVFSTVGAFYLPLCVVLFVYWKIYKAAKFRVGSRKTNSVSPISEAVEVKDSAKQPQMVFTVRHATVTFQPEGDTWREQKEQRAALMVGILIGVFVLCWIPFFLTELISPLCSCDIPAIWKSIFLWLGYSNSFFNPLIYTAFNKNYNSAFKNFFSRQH

On to `Cl.NCc1ccc(OCc2cccc(F)c2)cc1`, for which the inhibition is -6% in [1]; -2.8% in data set [2]; 5.2% in data set [3]; -8.6% in data set [4]; 18% in data set [5]; 9.9% in data set [6]. The inhibition in the data set filed under Rattus norvegicus turned out to be 25.8%; in data set [7], 24.8%. The solubility entry in data set [8] is on record as “soluble”.
For `Cl.NCc1ccc(OCc2cccc(Cl)c2)cc1`, the inhibition in data set [9] is 17.7%; in data set [1], 13.1%; in [2], 19.3%; in data set [3], 1.4%; in data set [4], -2.2%; in [5] it was 17%. For the same compound, the inhibition in data set [6] was 79.4%; in the data set listed under Rattus norvegicus, -4.4%; in [10], 81.1%; in data set [7] it was 11.4%; in data set [11] it was 44.9%. The solubility result in [8] is on record as “soluble”.
Turning to `Cl.NCc1ccc(OCc2ccccc2OC(F)(F)F)cc1`, the inhibition in [9] was 0.4%; in data set [1], 3.8%; in [2], 11.8%; in data set [3], 15.6%; in data set [4], -4.8%; in data set [5], 23%. Further, the inhibition in [6] was 94.6%; in the data set listed under Rattus norvegicus, 5.9%; in [10], 40.2%; in data set [7], -2.4%; in data set [11], -0.1%. In addition, the solubility result in data set [8] was “soluble”.
Turning to `Cl.NCc1ccc(OCc2ccc(F)cc2)cc1`, the inhibition is 6.4% in data set [9]; 12.6% in data set [1]; 35% in [2]; -5.8% in [3]; -5.5% in data set [4]; 17% in data set [5]. Also, the inhibition in data set [6] turned out to be 19.5%; in the data set listed under Rattus norvegicus it was 8.9%; in data set [10], 40.2%; in [11] it was 8.5%. The solubility entry in [8] was “soluble”.
Consider `Cl.NCc1ccc(OCc2cccc(OC(F)(F)F)c2)cc1`, for which the inhibition worked out at 0.8% in [9]; 4.5% in [1]; 21.7% in [2]; 12.1% in [3]; 2.8% in data set [4]; 0.9% in [5]. In addition, the inhibition in [6] is 22.1%; in the data set listed under Rattus norvegicus, 19.8%; in [10], 46.6%; in data set [7] it was -3.8%; in [11], 0.2%. Moreover, in [8], the solubility entry was “soluble”.
Regarding `Cl.NCc1ccc(OCc2ccccc2)cc1`, the inhibition in [9] is -2.7%; in [1] it was -2.5%; in data set [2] it was 11.2%; in data set [3] it was 7.6%; in data set [4] it was -5.8%; in data set [5], 22%. Also, the inhibition in [6] worked out at 27.4%; in the data set filed under Rattus norvegicus, 12.7%; in data set [10] it was 47.6%; in data set [7], 0.5%; in [11], 1.2%. In addition, the solubility result in data set [8] is given as “soluble”.
In the case of `Cl.NCc1ccc(OCc2ccccc2F)cc1`, the inhibition in [9] is -8.5%; in [1] it was -7.5%; in [2], -0.4%; in [3], 6.7%; in data set [5] it was 17%; in [6] it was 44%. The inhibition is -1.5% in the data set listed under Rattus norvegicus, 33% in data set [10], 13.6% in data set [7] and -5.2% in data set [11]. Further, the solubility entry in data set [8] was “soluble”.
As to `Cl.NCc1ccc(OCc2ccc(Cl)cc2)cc1`, the inhibition was 13.6% in data set [9]; 10.9% in data set [1]; 35.3% in data set [2]; 0.3% in [3]; -2.3% in data set [4]; 13% in data set [5]. Further, the inhibition in [6] came to 24.7%; in the data set listed under Rattus norvegicus, 6.5%; in data set [10], 52.1%; in [11], 36.6%. In addition, in data set [8], the solubility entry is listed as “soluble”.
Take `Cl.NCc1ccc(OCc2ccc(OC(F)(F)F)cc2)cc1`: the inhibition is 1.7% in data set [9]; 1.9% in data set [1]; 21.1% in data set [2]; 14.7% in [3]; -5.6% in [4]; 21% in [5]. Also, the inhibition in data set [6] is -0.2%; in the data set listed under Rattus norvegicus it was 0.3%; in data set [10] it was 42.2%; in data set [7], 4.1%; in data set [11], -1.8%. For the same compound, the solubility result in data set [8] was “soluble”.

By inhibition is commonly meant the relative decrease from the control value, in per cent.
